Results taken from ChEMBL document CHEMBL4689842, “EUbOPEN Chemogenomics Library wave 1” (2021).

Tested on: HEK-293T
Experiment: Multiplex assay against HEK293T;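 for Population Tubulin-Different-Phenotype (%): share of the cells with healthy nuclei that show this phenotype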
Format: toxicity, cell-based
Conditions: human
Procedure, shortened: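 At seeding, live cells were stained with Hoechst33342, BioTracker Green Microtubule Cytoskeleton Dye, MitoTracker Red and Annexin V Alexa Fluor 680. After compound addition they were imaged on a CQ1 microscope at 37°C and 5% CO2, and CellPathfinder machine-learning gating sorted them into Hoechst high-intensity objects or normal cells, with normal cells further split into healthy, pyknosed or fragmented nuclei and pyknosed cells into mitotic or apoptotic. Tubulin, mitochondrial-mass and membrane-permeability phenotypes are given as per cents of cells with healthy nuclei.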

[1] = 12 h, 1 µM, compound concentration 1 uM, replicate 1
[2] = 12 h, 1 µM, compound concentration 1 uM, replicate 2
[3] = 12 h, 10 µM, compound concentration 10 uM, replicate 1
[4] = 12 h, 10 µM, compound concentration 10 uM, replicate 2
[5] = 24 h, 1 µM, compound concentration 1 uM, replicate 1
[6] = 24 h, 1 µM, compound concentration 1 uM, replicate 2
[7] = 24 h, 10 µM, compound concentration 10 uM, replicate 1
[8] = 24 h, 10 µM, compound concentration 10 uM, replicate 2
[9] = 48 h, 1 µM, compound concentration 1 uM, replicate 1
[10] = 48 h, 1 µM, compound concentration 1 uM, replicate 2
[11] = 48 h, 10 µM, compound concentration 10 uM, replicate 1
[12] = 48 h, 10 µM, compound concentration 10 uM, replicate 2

CCCn1c(=O)c2[nH]c(-c3cnn(Cc4cccc(C(F)(F)F)c4)c3)nc2n(CC)c1=O [GS 6201]
Population Apoptotic (%) [1]: 48%
Population Fragmented Nuclei (%) [1]: 14%
Population Healthy Nuclei (%) [1]: 15%
Population Hoechst High Intensity Objects (%) [1]: 18%
Population Membrane Permeable-Phenotype (%) [1]: 2%
Population Mitochondria Different-Phenotype (%) [1]: 83%
Population Mitotic Cells (%) [1]: 51%
Population Normal (%) [1]: 81%
Population Pyknosed Nuclei (%) [1]: 69%
Population Tubulin-Different-Phenotype (%) [1]: 67%
Total Cell Count [1]: 294
Population Apoptotic (%) [2]: 9%
Population Fragmented Nuclei (%) [2]: 7%
Population Healthy Nuclei (%) [2]: 43%
Population Hoechst High Intensity Objects (%) [2]: 5%
Population Membrane Permeable-Phenotype (%) [2]: 10%
Population Mitochondria Different-Phenotype (%) [2]: 9%
Population Mitotic Cells (%) [2]: 90%
Population Normal (%) [2]: 94%
Population Pyknosed Nuclei (%) [2]: 49%
Population Tubulin-Different-Phenotype (%) [2]: 22%
Total Cell Count [2]: 239
Population Apoptotic (%) [3]: 46%
Population Fragmented Nuclei (%) [3]: 28%
Population Healthy Nuclei (%) [3]: 13%
Population Hoechst High Intensity Objects (%) [3]: 25%
Population Membrane Permeable-Phenotype (%) [3]: 0%
Population Mitochondria Different-Phenotype (%) [3]: 80%
Population Mitotic Cells (%) [3]: 53%
Population Normal (%) [3]: 74%
Population Pyknosed Nuclei (%) [3]: 58%
Population Tubulin-Different-Phenotype (%) [3]: 83%
Total Cell Count [3]: 316
Population Apoptotic (%) [4]: 8%
Population Fragmented Nuclei (%) [4]: 4%
Population Healthy Nuclei (%) [4]: 45%
Population Hoechst High Intensity Objects (%) [4]: 2%
Population Membrane Permeable-Phenotype (%) [4]: 7%
Population Mitochondria Different-Phenotype (%) [4]: 25%
Population Mitotic Cells (%) [4]: 91%
Population Normal (%) [4]: 97%
Population Pyknosed Nuclei (%) [4]: 49%
Population Tubulin-Different-Phenotype (%) [4]: 31%
Total Cell Count [4]: 325
Population Apoptotic (%) [5]: 52%
Population Fragmented Nuclei (%) [5]: 19%
Population Healthy Nuclei (%) [5]: 10%
Population Hoechst High Intensity Objects (%) [5]: 23%
Population Membrane Permeable-Phenotype (%) [5]: 0%
Population Mitochondria Different-Phenotype (%) [5]: 75%
Population Mitotic Cells (%) [5]: 47%
Population Normal (%) [5]: 76%
Population Pyknosed Nuclei (%) [5]: 70%
Population Tubulin-Different-Phenotype (%) [5]: 66%
Total Cell Count [5]: 303
Population Apoptotic (%) [6]: 13%
Population Fragmented Nuclei (%) [6]: 5%
Population Healthy Nuclei (%) [6]: 64%
Population Hoechst High Intensity Objects (%) [6]: 1%
Population Membrane Permeable-Phenotype (%) [6]: 11%
Population Mitochondria Different-Phenotype (%) [6]: 12%
Population Mitotic Cells (%) [6]: 86%
Population Normal (%) [6]: 98%
Population Pyknosed Nuclei (%) [6]: 29%
Population Tubulin-Different-Phenotype (%) [6]: 28%
Total Cell Count [6]: 288
Population Apoptotic (%) [7]: 47%
Population Fragmented Nuclei (%) [7]: 35%
Population Healthy Nuclei (%) [7]: 18%
Population Hoechst High Intensity Objects (%) [7]: 24%
Population Membrane Permeable-Phenotype (%) [7]: 4%
Population Mitochondria Different-Phenotype (%) [7]: 84%
Population Mitotic Cells (%) [7]: 52%
Population Normal (%) [7]: 75%
Population Pyknosed Nuclei (%) [7]: 46%
Population Tubulin-Different-Phenotype (%) [7]: 72%
Total Cell Count [7]: 314
Population Apoptotic (%) [8]: 17%
Population Fragmented Nuclei (%) [8]: 3%
Population Healthy Nuclei (%) [8]: 63%
Population Hoechst High Intensity Objects (%) [8]: 1%
Population Membrane Permeable-Phenotype (%) [8]: 8%
Population Mitochondria Different-Phenotype (%) [8]: 17%
Population Mitotic Cells (%) [8]: 82%
Population Normal (%) [8]: 98%
Population Pyknosed Nuclei (%) [8]: 32%
Population Tubulin-Different-Phenotype (%) [8]: 35%
Total Cell Count [8]: 424
Population Apoptotic (%) [9]: 55%
Population Fragmented Nuclei (%) [9]: 27%
Population Healthy Nuclei (%) [9]: 6%
Population Hoechst High Intensity Objects (%) [9]: 19%
Population Membrane Permeable-Phenotype (%) [9]: 0%
Population Mitochondria Different-Phenotype (%) [9]: 29%
Population Mitotic Cells (%) [9]: 44%
Population Normal (%) [9]: 80%
Population Pyknosed Nuclei (%) [9]: 65%
Population Tubulin-Different-Phenotype (%) [9]: 47%
Total Cell Count [9]: 303
Population Apoptotic (%) [10]: 14%
Population Fragmented Nuclei (%) [10]: 5%
Population Healthy Nuclei (%) [10]: 81%
Population Hoechst High Intensity Objects (%) [10]: 3%
Population Membrane Permeable-Phenotype (%) [10]: 7%
Population Mitochondria Different-Phenotype (%) [10]: 3%
Population Mitotic Cells (%) [10]: 85%
Population Normal (%) [10]: 96%
Population Pyknosed Nuclei (%) [10]: 13%
Population Tubulin-Different-Phenotype (%) [10]: 12%
Total Cell Count [10]: 506
Population Apoptotic (%) [11]: 53%
Population Fragmented Nuclei (%) [11]: 44%
Population Healthy Nuclei (%) [11]: 11%
Population Hoechst High Intensity Objects (%) [11]: 24%
Population Membrane Permeable-Phenotype (%) [11]: 0%
Population Mitochondria Different-Phenotype (%) [11]: 62%
Population Mitotic Cells (%) [11]: 46%
Population Normal (%) [11]: 75%
Population Pyknosed Nuclei (%) [11]: 44%
Population Tubulin-Different-Phenotype (%) [11]: 59%
Total Cell Count [11]: 325
Population Apoptotic (%) [12]: 18%
Population Fragmented Nuclei (%) [12]: 5%
Population Healthy Nuclei (%) [12]: 83%
Population Hoechst High Intensity Objects (%) [12]: 4%
Population Membrane Permeable-Phenotype (%) [12]: 5%
Population Mitochondria Different-Phenotype (%) [12]: 8%
Population Mitotic Cells (%) [12]: 81%
Population Normal (%) [12]: 95%
Population Pyknosed Nuclei (%) [12]: 10%
Population Tubulin-Different-Phenotype (%) [12]: 31%
Total Cell Count [12]: 739

CCCS(=O)(=O)c1nc(NC2CC2)cc(-c2ccc3c(ccn3C3CC(C)(C)NC(C)(C)C3)c2)n1
Population Apoptotic (%) [1]: 58%
Population Fragmented Nuclei (%) [1]: 8%
Population Healthy Nuclei (%) [1]: 37%
Population Hoechst High Intensity Objects (%) [1]: 13%
Population Membrane Permeable-Phenotype (%) [1]: 4%
Population Mitochondria Different-Phenotype (%) [1]: 86%
Population Mitotic Cells (%) [1]: 41%
Population Normal (%) [1]: 86%
Population Pyknosed Nuclei (%) [1]: 53%
Population Tubulin-Different-Phenotype (%) [1]: 80%
Total Cell Count [1]: 351
Population Apoptotic (%) [2]: 18%
Population Fragmented Nuclei (%) [2]: 11%
Population Healthy Nuclei (%) [2]: 24%
Population Hoechst High Intensity Objects (%) [2]: 7%
Population Membrane Permeable-Phenotype (%) [2]: 12%
Population Mitochondria Different-Phenotype (%) [2]: 51%
Population Mitotic Cells (%) [2]: 81%
Population Normal (%) [2]: 92%
Population Pyknosed Nuclei (%) [2]: 64%
Population Tubulin-Different-Phenotype (%) [2]: 45%
Total Cell Count [2]: 137
Population Apoptotic (%) [3]: 65%
Population Fragmented Nuclei (%) [3]: 63%
Population Healthy Nuclei (%) [3]: 3%
Population Hoechst High Intensity Objects (%) [3]: 9%
Population Membrane Permeable-Phenotype (%) [3]: 16%
Population Mitochondria Different-Phenotype (%) [3]: 16%
Population Mitotic Cells (%) [3]: 34%
Population Normal (%) [3]: 90%
Population Pyknosed Nuclei (%) [3]: 33%
Population Tubulin-Different-Phenotype (%) [3]: 16%
Total Cell Count [3]: 650
Population Apoptotic (%) [4]: 74%
Population Fragmented Nuclei (%) [4]: 24%
Population Healthy Nuclei (%) [4]: 1%
Population Hoechst High Intensity Objects (%) [4]: 10%
Population Membrane Permeable-Phenotype (%) [4]: 0%
Population Mitochondria Different-Phenotype (%) [4]: 100%
Population Mitotic Cells (%) [4]: 25%
Population Normal (%) [4]: 89%
Population Pyknosed Nuclei (%) [4]: 74%
Population Tubulin-Different-Phenotype (%) [4]: 100%
Total Cell Count [4]: 274
Population Apoptotic (%) [5]: 60%
Population Fragmented Nuclei (%) [5]: 10%
Population Healthy Nuclei (%) [5]: 37%
Population Hoechst High Intensity Objects (%) [5]: 14%
Population Membrane Permeable-Phenotype (%) [5]: 2%
Population Mitochondria Different-Phenotype (%) [5]: 79%
Population Mitotic Cells (%) [5]: 39%
Population Normal (%) [5]: 85%
Population Pyknosed Nuclei (%) [5]: 52%
Population Tubulin-Different-Phenotype (%) [5]: 80%
Total Cell Count [5]: 345
Population Apoptotic (%) [6]: 31%
Population Fragmented Nuclei (%) [6]: 11%
Population Healthy Nuclei (%) [6]: 34%
Population Hoechst High Intensity Objects (%) [6]: 7%
Population Membrane Permeable-Phenotype (%) [6]: 11%
Population Mitochondria Different-Phenotype (%) [6]: 66%
Population Mitotic Cells (%) [6]: 68%
Population Normal (%) [6]: 92%
Population Pyknosed Nuclei (%) [6]: 53%
Population Tubulin-Different-Phenotype (%) [6]: 71%
Total Cell Count [6]: 140
Population Apoptotic (%) [7]: 60%
Population Fragmented Nuclei (%) [7]: 63%
Population Healthy Nuclei (%) [7]: 3%
Population Hoechst High Intensity Objects (%) [7]: 11%
Population Membrane Permeable-Phenotype (%) [7]: 26%
Population Mitochondria Different-Phenotype (%) [7]: 5%
Population Mitotic Cells (%) [7]: 39%
Population Normal (%) [7]: 88%
Population Pyknosed Nuclei (%) [7]: 32%
Population Tubulin-Different-Phenotype (%) [7]: 10%
Total Cell Count [7]: 639
Population Apoptotic (%) [8]: 88%
Population Fragmented Nuclei (%) [8]: 29%
Population Healthy Nuclei (%) [8]: 4%
Population Hoechst High Intensity Objects (%) [8]: 10%
Population Membrane Permeable-Phenotype (%) [8]: 11%
Population Mitochondria Different-Phenotype (%) [8]: 33%
Population Mitotic Cells (%) [8]: 12%
Population Normal (%) [8]: 89%
Population Pyknosed Nuclei (%) [8]: 66%
Population Tubulin-Different-Phenotype (%) [8]: 88%
Total Cell Count [8]: 249
Population Apoptotic (%) [9]: 54%
Population Fragmented Nuclei (%) [9]: 15%
Population Healthy Nuclei (%) [9]: 47%
Population Hoechst High Intensity Objects (%) [9]: 17%
Population Membrane Permeable-Phenotype (%) [9]: 7%
Population Mitochondria Different-Phenotype (%) [9]: 58%
Population Mitotic Cells (%) [9]: 45%
Population Normal (%) [9]: 82%
Population Pyknosed Nuclei (%) [9]: 37%
Population Tubulin-Different-Phenotype (%) [9]: 79%
Total Cell Count [9]: 417
Population Apoptotic (%) [10]: 28%
Population Fragmented Nuclei (%) [10]: 9%
Population Healthy Nuclei (%) [10]: 61%
Population Hoechst High Intensity Objects (%) [10]: 5%
Population Membrane Permeable-Phenotype (%) [10]: 12%
Population Mitochondria Different-Phenotype (%) [10]: 32%
Population Mitotic Cells (%) [10]: 71%
Population Normal (%) [10]: 94%
Population Pyknosed Nuclei (%) [10]: 29%
Population Tubulin-Different-Phenotype (%) [10]: 64%
Total Cell Count [10]: 226
Population Apoptotic (%) [11]: 69%
Population Fragmented Nuclei (%) [11]: 67%
Population Healthy Nuclei (%) [11]: 3%
Population Hoechst High Intensity Objects (%) [11]: 11%
Population Membrane Permeable-Phenotype (%) [11]: 31%
Population Mitochondria Different-Phenotype (%) [11]: 0%
Population Mitotic Cells (%) [11]: 30%
Population Normal (%) [11]: 88%
Population Pyknosed Nuclei (%) [11]: 29%
Population Tubulin-Different-Phenotype (%) [11]: 0%
Total Cell Count [11]: 663
Population Apoptotic (%) [12]: 87%
Population Fragmented Nuclei (%) [12]: 36%
Population Healthy Nuclei (%) [12]: 19%
Population Hoechst High Intensity Objects (%) [12]: 9%
Population Membrane Permeable-Phenotype (%) [12]: 6%
Population Mitochondria Different-Phenotype (%) [12]: 65%
Population Mitotic Cells (%) [12]: 12%
Population Normal (%) [12]: 90%
Population Pyknosed Nuclei (%) [12]: 44%
Population Tubulin-Different-Phenotype (%) [12]: 93%
Total Cell Count [12]: 253
